According to publication PMC2494688 (Diabetes, 2008):

Legend:
[1] = biological target: human GPR40 (Homo sapiens, UniProt O14842); format: cell-based; conditions: CHO cells, in words
Summary of the method: (§1)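 GPR40 stably expressed in CHO cells carrying NFAT β-lactamase, seeded 1 day before. Test compound in DMSO, diluted in assay buffer, added as a 5× solution. Calcium signal read on FLIPR from 10 s before addition. EC50 taken from concentration–response curves.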

[2] = biological target: mouse GPR40 (Mus musculus, UniProt Q76JU9); format: cell-based; conditions: CHO cells, in words
Summary of the method: as §1

[3] = test system: islets from wild-type mice; experiment: Static GDIS assay, 1-h incubation, wild-type islets; format: cell-based, mouse; conditions: 200 μmol/l, 16 mmol/l glucose, n = 6
Summary of the method: (§2)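 Islets isolated by collagenase digestion and Ficoll gradient, cultured overnight in RPMI-1640 with 11 mmol/l glucose. Preincubated 30 min in KRB (0.2% BSA) with 2 mmol/l glucose. One islet/well incubated 60 min at 2 or 16 mmol/l glucose, ± 200 μmol/l oleate or palmitate or 10 μmol/l test compound; DMSO vehicle. Insulin by ultrasensitive rat insulin ELISA. Two experiments, six replicates in total. Wild-type islets also tested across a compound concentration series at 16 mmol/l glucose (three experiments).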

[4] = test system: islets from GPR40−/− mice; experiment: Static GDIS assay, 1-h incubation, GPR40−/− islets; format: cell-based, mouse; conditions: 200 μmol/l, 16 mmol/l glucose, n = 6, P > 0.05
Summary of the method: as §2

[5] = test system: wild-type C57BL/6 mice; experiment: IPGTT in wild-type lean mice; format: in vivo, mouse; conditions: 0.0025 mg/kg, positive control
Summary of the method: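 Lean male C57BL/6N mice fasted 5–6 h, dosed orally with compound (1–100 mg/kg) or 0.25% methylcellulose vehicle (10 ml/kg) 60 min before 2 g/kg i.p. dextrose. Tail glucose sampled to 60 min. Percent inhibition derived from the 0–60 min AUC minus the vehicle/water group AUC. Plasma compound measured by LC-MS/MS at 60 min of IPGTT (2 h post-dose).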

Sequence of mouse GPR40 (Q76JU9 whole entry): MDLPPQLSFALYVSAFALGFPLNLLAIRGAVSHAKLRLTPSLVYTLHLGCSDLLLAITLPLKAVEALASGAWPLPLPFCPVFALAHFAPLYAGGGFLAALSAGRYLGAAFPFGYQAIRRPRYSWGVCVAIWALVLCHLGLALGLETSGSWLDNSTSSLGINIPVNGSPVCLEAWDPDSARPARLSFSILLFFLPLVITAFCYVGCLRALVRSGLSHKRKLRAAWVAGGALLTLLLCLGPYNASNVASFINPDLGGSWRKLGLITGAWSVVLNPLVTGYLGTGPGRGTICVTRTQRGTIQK
Sequence of human GPR40 (O14842 whole entry): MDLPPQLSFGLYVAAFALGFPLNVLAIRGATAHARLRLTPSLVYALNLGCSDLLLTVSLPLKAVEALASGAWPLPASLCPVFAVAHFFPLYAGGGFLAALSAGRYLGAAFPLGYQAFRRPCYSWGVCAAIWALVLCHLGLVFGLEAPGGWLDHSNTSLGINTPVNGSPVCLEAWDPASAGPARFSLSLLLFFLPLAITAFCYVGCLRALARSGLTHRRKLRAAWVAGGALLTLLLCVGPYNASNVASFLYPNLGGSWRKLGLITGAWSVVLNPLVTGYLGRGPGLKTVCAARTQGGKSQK

| Activation of human GPR40 receptor [1] | Activation of mouse GPR40 receptor [2] | Compound | Promotion of glucose-dependent insulin secretion [3] | Promotion of glucose-dependent insulin secretion [4] | Effect on glucose excursion during IPGTT [5] |
| --- | --- | --- | --- | --- | --- |
| minimal activation | minimal activation | CCCC(=O)O [butyric C4:0] |  |  |  |
| minimal activation | minimal activation | CCCCC(=O)O [pentanoic C5:0, pentanoic acid] |  |  |  |
| minimal activation | minimal activation | CCC(=O)O [propionic C3:0] |  |  |  |

Continued, compound first:

| Compound | Activation of human GPR40 receptor [1] | Activation of mouse GPR40 receptor [2] | Promotion of glucose-dependent insulin secretion [3] | Promotion of glucose-dependent insulin secretion [4] | Effect on glucose excursion during IPGTT [5] |
| --- | --- | --- | --- | --- | --- |
| CCCCCCCC/C=C\CCCCCCCC(=O)O [oleic C18:1, oleic acid] |  |  | 1.9 ± 0.4 fold | 1.2 ± 0.3 fold |  |
| CCCCCCCCCCCCCCCC(=O)O [palmitate, palmitic acid] |  |  | 2.4 ± 0.3 fold | 1.8 ± 0.5 fold |  |
| exendin-4: glucagon-like peptide 1 mimetic, positive control |  |  |  |  | completely prevented any glucose excursion |
